Data on two compounds can be found in PMC7821153 (Chemical Biology & Drug Design, 2020).

Where only a bound is given, the exact number is not on record here.

By CC50 is commonly meant the concentration that lowers cell viability or growth by half.

What all share (format): cell-based
A short description of data set [1]: Cellular cytotoxicity, ATP-dependent luminescence assay. The method in brief:
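Cytotoxicity measured by ATP-dependent luminescence, with CC50 derived. Values are from three independent experiments (n = 3), and standard deviations are reported.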

For another data set, the system named is WT HIV-1. As to the kind of experiment: Single-round infectivity assay, WT RT vector. The note with it: for EC50: Human immunodeficiency virus 1, read-out: EC50 WT; for TI (therapeutic index): calculated from CC50 and WT EC50. The method in brief: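 Single-round infection with an HIV-1-based vector (pNLNgoMIVR-ΔENV.LUC, Env-deleted, luciferase-carrying) with wild-type RT, used to derive EC50. Therapeutic index is calculated from CC50 (ATP-dependent luminescence assay) and wild-type EC50. Three independent experiments (n = 3), with standard deviations.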

For data set [2], the system named is HIV-1 NNRTI-resistant mutant L100I. As to the kind of experiment: Single-round infectivity assay, L100I. Conditions: Human immunodeficiency virus 1, read-out: EC50 L100I. The method in brief: (§1)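 Single-round infection with the HIV-1-based vector pNLNgoMIVR-ΔENV.LUC (Env-deleted, luciferase-carrying) bearing the indicated RT mutation(s), used to derive EC50. The mutant vectors are previously described constructs.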

The subject of data set [3] is HIV-1 NNRTI-resistant mutant K103N. As to the kind of experiment: Single-round infectivity assay, K103N. Conditions: Human immunodeficiency virus 1, read-out: EC50 K103N. The method in brief: as §1
Data set [4] deals with HIV-1 NNRTI-resistant mutant E138K. Put plainly: Single-round infectivity assay, E138K. Conditions: Human immunodeficiency virus 1, read-out: EC50 E138K. The method in brief: as §1
In data set [5] the test system is HIV-1 NNRTI-resistant mutant Y181C. As to the kind of experiment: Single-round infectivity assay, Y181C. The note with it: Human immunodeficiency virus 1, read-out: EC50 Y181C. The method in brief:
as §1

Data set [6] deals with HIV-1 NNRTI-resistant mutant Y188L. Put plainly: Single-round infectivity assay, Y188L. The note with it: Human immunodeficiency virus 1, read-out: EC50 Y188L. The method in brief: as §1
Data set [7] deals with HIV-1 NNRTI-resistant mutant H221Y. Put plainly: Single-round infectivity assay, H221Y. The note with it: Human immunodeficiency virus 1, read-out: EC50 H221Y. The method in brief: as §1
The subject of data set [8] is HIV-1 NNRTI-resistant mutant K103N/Y181C. As to the kind of experiment: Single-round infectivity assay, K103N/Y181C. The note with it: Human immunodeficiency virus 1, read-out: EC50 K103N/Y181C. The method in brief: as §1
For data set [9], the system named is HIV-1 NNRTI-resistant mutant G190A. Put plainly: Single-round infectivity assay, G190A. Conditions: read-out: EC50 G190A; single-round infection, n = 3. The method in brief:
as §1

In data set [10] the test system is HIV-1 NNRTI-resistant mutant G190S. Put plainly: Single-round infectivity assay, G190S. The note with it: read-out: EC50 G190S; single-round infection, n = 3. The method in brief:
as §1

The subject of data set [11] is HIV-1 NNRTI-resistant mutant M230L. Put plainly: Single-round infectivity assay, M230L. Conditions: Human immunodeficiency virus 1, read-out: EC50 M230L. The method in brief:
as §1

Data set [12] relates to HIV-1 NNRTI-resistant mutant P236L. As to the kind of experiment: Single-round infectivity assay, P236L. Conditions: read-out: EC50 P236L; single-round infection, n = 3. The method in brief: as §1
For data set [13], the system named is HIV-1 NNRTI-resistant mutant L100I/K103N. Put plainly: Single-round infectivity assay, L100I/K103N. Conditions: Human immunodeficiency virus 1, read-out: EC50 L100I/K103N. The method in brief:
as §1

Data set [14] has as its system HIV-1 NNRTI-resistant mutant K103N/P225H. As to the kind of experiment: Single-round infectivity assay, K103N/P225H. The note with it: Human immunodeficiency virus 1, read-out: EC50 K103N/P225H. The method in brief:
as §1

Data set [15] concerns HIV-1 NNRTI-resistant mutant V106A/G190A/F227L. As to the kind of experiment: Single-round infectivity assay, V106A/G190A/F227L. Conditions: Human immunodeficiency virus 1, read-out: EC50 V106A/G190A/F227L. The method in brief: as §1
Data set [16] relates to HIV-1 DOR-resistant mutant L234I. Put plainly: Single-round infectivity assay, L234I. The note with it: read-out: EC50 L234I; single-round infection, n = 3. The method in brief:
as §1

Data set [17] has as its system HIV-1 RT-resistant mutant E40K. Put plainly: Single-round infectivity assay, E40K. Conditions: read-out: EC50 E40K; single-round infection, n = 3. The method in brief:
as §1

For data set [18], the system named is HIV-1 RT-resistant mutant D67E. As to the kind of experiment: Single-round infectivity assay, D67E. The note with it: read-out: EC50 D67E; single-round infection, n = 3. The method in brief:
as §1

Data set [19] deals with HIV-1 RT-resistant mutant K101E. As to the kind of experiment: Single-round infectivity assay, K101E. The note with it: Human immunodeficiency virus 1, read-out: EC50 K101E. The method in brief: as §1
Data set [20] concerns HIV-1 RT-resistant mutant M184V. Put plainly: Single-round infectivity assay, M184V. Conditions: read-out: EC50 M184V; single-round infection, n = 3. The method in brief: as §1
For data set [21], the system named is HIV-1 RT-resistant mutant K101E/M184I. As to the kind of experiment: Single-round infectivity assay, K101E/M184I. The note with it: read-out: EC50 K101E/M184I; single-round infection, n = 3. The method in brief: as §1
In data set [22] the test system is HIV-1 RT-resistant mutant K101E/M184V. Put plainly: Single-round infectivity assay, K101E/M184V. Conditions: read-out: EC50 K101E/M184V; single-round infection, n = 3. The method in brief: as §1
Data set [23] relates to HIV-1 NNRTI-resistant mutant K101P. As to the kind of experiment: Single-round infectivity assay, K101P. Conditions: read-out: EC50 K101P; single-round infection, n = 3. The method in brief: as §1
Data set [24] relates to HIV-1 DOR-resistant mutant V106A/F227L. Put plainly: Single-round infectivity assay, V106A/F227L. Conditions: read-out: EC50 V106A/F227L; single-round infection, n = 3. The method in brief: as §1
Data set [25] concerns HIV-1 DOR-resistant mutant V106A/L234I. As to the kind of experiment: Single-round infectivity assay, V106A/L234I. The note with it: read-out: EC50 V106A/L234I; single-round infection, n = 3. The method in brief: as §1
In data set [26] the test system is HIV-1 DOR-resistant mutant V106A/F227L/L234I. Put plainly: Single-round infectivity assay, V106A/F227L/L234I. The note with it: read-out: EC50 V106A/F227L/L234I; single-round infection, n = 3. The method in brief:
as §1

For the compound `Cc1cc(/C=C/C#N)cc(C)c1-n1cnc2cnc(Nc3ccc4cc(C#N)ccc4c3)nc21` [Compound 10, (E)‐6‐((9‐(4‐(2‐cyanovinyl)‐2,6‐dimethylphenyl)‐9H‐purin‐2‐yl)amino)‐2‐naphthonitrile], half-maximal cytotoxicity in data set [1] (CC50) was put at 10800 ± 1200 nM. In addition, the EC50 with WT HIV-1 turned out to be 2.3 ± 0.2 nM; in [2] it was 24.2 ± 6.1 nM; in data set [3], 24.5 ± 4.9 nM; in data set [4], 32.7 ± 4.4 nM; in [5], 47.7 ± 7.8 nM; in data set [6] it was 180 ± 14.7 nM. Moreover, the EC50 in data set [7] worked out at 3.4 ± 0.3 nM; in [8] it was 468 ± 88.8 nM; in data set [9] it was 1.6 ± 0.3 nM; in data set [10], 2.1 ± 0.1 nM; in data set [11] it was 33.8 ± 2.7 nM; in data set [12], 1.6 ± 0.1 nM. Moreover, the EC50 in data set [13] came to 386 ± 19.9 nM; in [14], 103 ± 8.1 nM; in data set [15], 7 ± 0.5 nM; in [16], 2.3 ± 0.2 nM; in data set [17], 4.2 ± 0.7 nM; in data set [18], 10 ± 1.9 nM. Also, the EC50 in [19] stood at 13.4 ± 1 nM; in [20], 3.1 ± 0.4 nM; in data set [21], 14 ± 0.1 nM; in data set [22] it was 4.7 ± 0.8 nM. Further, the “TI (therapeutic index)” value with WT HIV-1 is listed as 4,696.
Compound `Cc1cc(/C=C/C#N)cc(C)c1Nc1nc(Nc2ccc(/C=C/C#N)cc2)ncc1N` [Compound 12, (E)‐3‐(4‐((5‐amino‐2‐((4‐((E)‐2‐cyanovinyl)phenyl)amino)pyrimidin‐4‐yl)amino)‐3,5‐dimethylphenyl)acrylonitrile] had a CC50 in data set [1] of 32200 ± 1500 nM. Besides, the EC50 with WT HIV-1 was 1.2 ± 0.2 nM; in [2], 1.8 ± 0.2 nM; in data set [3], 1.6 ± 0.2 nM; in data set [4], 6.5 ± 0.9 nM; in data set [5], 5.3 ± 0.8 nM; in [6] it was 44 ± 2.6 nM. The EC50 was 1.6 ± 0.1 nM in [7]; 22.4 ± 1.1 nM in [8]; 126 ± 29.4 nM in [23]; 16.9 ± 1.2 nM in data set [11]; 16.1 ± 0.2 nM in data set [13]; 1.6 ± 0.2 nM in data set [14]. In addition, the EC50 in data set [15] worked out at 2.5 ± 0.5 nM; in data set [24] it was 2 ± 0.1 nM; in data set [25], 1.4 ± 0.5 nM; in data set [26], 1.3 ± 0.1 nM; in [19], 3.4 ± 0.1 nM. Also, the “TI (therapeutic index)” value with WT HIV-1 was >25,000.
